Source: PubChem BioAssay (The Scripps Research Institute Molecular Screening Center)
HTRA1 inh: HTRA1 serine protease inhibitors, primary screen, biochemical, fluorescence polarization, HTS. hit rate 0.5% among 340,000. Q92743. inhibition, % at 5.96 µM. recombinant HTRA1, FP-rhodamine activity-based probe; in the data active = inhibition above about 36%
PAD4 FP inh: human PAD4 inhibitors, primary screen, biochemical, fluorescence polarization, 1536-well format. Protein-arginine deiminase type-4 (Homo sapiens), Q9UM07. recombinant PAD4, RCA probe fluorescence polarization. inhibition, % at 6.36 µM. hit rate 0.41% among 330,000;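 active = percent inhibition above a cutoff equal to the mean of all tested compounds plus 3 SD, cut at about 15% in these data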
SIAE primary: human SIAE inhibitors, primary screen, biochemical, fluorescence polarization, FP-Rh probe, 1536-well HTS | Sialate O-acetylesterase (Homo sapiens), Q9HAT2 | SIAE FP-Rh probe binding | inhibition, % at 9.66 µM | hit rate 0.69% among 370,000;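 active = inhibition above a cutoff: mean of compounds within the control limits plus 3 SD of those, cut at about 17% in these data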
PRMT1 FP inh: PRMT1 methyltransferase inhibitors, primary screen, biochemical, fluorescence polarization | recombinant PRMT1, activity-based probe fluorescence polarization | inhibition, % at 2.79 µM | hit rate 1.3% among 370,000;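 active = inhibition above about 21% made by adding two undisclosed values, limit read from the data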
Target sequence (Q99873 whole entry, looked up): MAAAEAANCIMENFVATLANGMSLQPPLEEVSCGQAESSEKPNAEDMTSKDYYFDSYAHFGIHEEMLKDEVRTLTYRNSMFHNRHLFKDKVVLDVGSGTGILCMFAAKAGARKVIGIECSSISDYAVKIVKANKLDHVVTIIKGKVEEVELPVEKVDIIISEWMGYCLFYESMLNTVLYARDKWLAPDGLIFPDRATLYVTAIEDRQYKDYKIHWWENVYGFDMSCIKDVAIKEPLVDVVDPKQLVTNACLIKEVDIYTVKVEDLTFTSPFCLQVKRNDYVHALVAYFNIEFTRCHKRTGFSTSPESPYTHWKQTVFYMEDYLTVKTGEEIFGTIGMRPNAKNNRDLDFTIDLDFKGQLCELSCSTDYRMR
TCR-CD3 inh: inhibitors of human TCR-CD3 interaction, primary screen, biochemical, fluorescence, TAMRA-labeled TCR probe. T-cell receptor (TCR). inhibition, % at 9.4 µM. hit rate 0.37% among 360,000; in the data active = inhibition above about 19%;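 note: recombinant mutant TCR 2C K166C tagged with TAMRA read by polarization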
ABHD4 inh: ABHD4 inhibitors, primary screen, biochemical, fluorescence polarization, mouse | purified mABHD4, FP-Rh probe fluorescence polarization | inhibition, % at 8.92 µM | hit rate 0.54% among 370,000 | AID 720543, 2013;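 active = inhibition exceeding the mean over every tested compound plus 3 SD, cut at about 30% in these data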
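Assay system: wild-type mouse ABHD4 protein; compound: single nominal dose of 8.92 µM, 0.89% DMSO final; schedule: 45 min + 60 min at 25 °C; measured by: FP readout, ex 525 nm / em 598 nm; evaluation: % inhibition of FP-Rh probe binding versus controls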
PRMT1 inh conf: PRMT1 methyltransferase inhibitors, confirmation, biochemical, fluorescence polarization, triplicate; shares compounds with PRMT1 FP inh; recombinant His-PRMT1, activity-based probe fluorescence polarization; inhibition, % at 2.79 µM; hit rate 42% among 3,300; AID 687036, 2013;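 active = mean inhibition across replicates above the hit cutoff derived for the earlier primary screen, cut at about 22% in these data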
A number is an active result; - = inactive; . = no result given. This is a sample that favours compounds with a hit; in the whole collection about 2.9% have one here.

SMILES	HTRA1 inh	PAD4 FP inh	SIAE primary	PRMT1 FP inh	TCR-CD3 inh	ABHD4 inh	PRMT1 inh conf
NC(=O)C1CCN(C(=S)c2ccc(-c3ccc(Br)cc3)o2)CC1	.	-	-	46	-	-	60
CN1\C(=C/C=C/C=C/C=[N+](C)C)C(C)(C)c2ccccc21	-	.	-	33	-	-	43
COCCN(CC(=O)NC1CCCCC1)C(=O)/C=C/C(=O)c1ccc(OC)cc1O	-	.	-	-	-	-	.
C=CCN1C(=O)/C(=C2/Sc3ccccc3N2C)SC1=Nc1c(C)n[nH]c1C	-	-	.	.	.	.	.
COC(=O)c1nn2c(C(F)(F)F)cc(-c3ccc(Br)o3)nc2c1Br	-	-	-	30	-	-	-
Cc1ccc(S(=O)(=O)SC/C=C/CSS(=O)(=O)c2ccc(C)cc2)cc1	-	.	-	87.4	-	-	90.6
CC(C)OC(=O)c1cc2c(ccn2C)n1CC(=O)N(Cc1ccccc1)c1ccc(F)cc1	-	-	-	25.0	-	-	-
CN(C(=O)CNC(=O)c1ccccc1OCC(=O)Nc1ccc(I)cc1)c1ccccc1	.	.	-	30.6	.	-	-
NC(=O)c1c(N)[nH]c(C(=O)c2ccccc2)c1-c1ccccc1	.	.	-	-	-	-	.
CCOC(=O)C1=C(C(=O)OCC)C2N(Cc3ccc(C(F)(F)F)cc3)c3ccccc3[C@@]23C[C@@H](C(=O)OC)N(S(=O)(=O)c2ccc(OC)cc2)C3=N1 (some centres undefined)	.	.	-	-	-	-	.
Cc1sc(NC(=O)c2ccccc2)c(C(=O)c2ccccc2)c1C	-	-	-	30.5	-	-	-
CCOC(=O)c1ccc(NC(=O)CC2Sc3ncnn3C2=O)cc1 (centres undefined)	-	-	-	55	-	-	69
CN1[C@@H](Cc2ccccc2)COc2cccc(N3CCCC3)c2S1(=O)=O	.	.	-	-	.	-	.
Cc1oc(=O)c(NC(=O)c2ccccc2)cc1C(N)=O	.	-	-	-	-	-	.
NC(=O)SCC(=O)Nc1ccccc1C(=O)O	-	-	-	36.6	-	-	81.2
COc1ccc(C(=O)Nc2cc(C(=O)c3ccccc3)c(C)oc2=O)cc1	-	-	-	57.0	-	-	-
Cc1cc2cc(CNC(=O)NC3CCCCC3)ccc2n1C	-	-	-	-	-	-	.
COc1ccc(COc2cc(-c3cccc(OC)c3)nc3ccc(NC(=O)c4ccc(OC)cc4)cc23)cc1	-	-	-	-	-	-	.
CCCCN1C[C@@H](COCc2ccccc2)Oc2cccc(F)c2S1(=O)=O	.	.	-	-	.	-	.
Clc1ccc(-c2cc3ccccc3[nH]2)cc1	-	-	-	-	-	-	.
Clc1ccc(-c2ccn[nH]2)cc1	-	-	-	-	-	-	.
Cc1nnc(Sc2cc(NCCO)c([N+](=O)[O-])c3nonc23)s1	-	.	-	85	-	-	89
O=S1(=O)CC2c3ccccc3CN2CN1Cc1ccc(F)cc1 (centres undefined)	.	.	-	-	.	-	.
CC1=NN(C(=S)Nc2ccccc2)C(c2ccccc2)C1 (centres undefined)	-	-	-	-	-	-	.
Cc1cc(-c2n[nH]c(=S)n2N=Cc2c3ccccc3cc3ccccc23)n[nH]1	.	.	-	42.3	.	-	-
SMILES	HTRA1 inh	PAD4 FP inh	SIAE primary	PRMT1 FP inh	TCR-CD3 inh	ABHD4 inh	PRMT1 inh conf
S=C(N/N=C/c1ccco1)NC1CC2CCC1C2 (centres undefined)	-	-	-	26.7	-	-	-
Cc1c(Cl)c(C(F)F)nn1CC(=O)NC1C(=O)N2C(C(=O)O)=C(CSc3nnnn3C)CSC12 (centres undefined)	-	.	-	35.5	-	-	-
Cc1nnc(SCC2=C(C(=O)O)N3C(=O)C(NC(=O)C(C)n4nc(C(F)(F)F)cc4C)C3SC2)s1 (centres undefined)	-	-	-	28.5	-	-	-
COc1ccc(C2=CSC3=C(C(=O)c4cccc(S(=O)(=O)N(C)C)c4)CCN23)cc1	-	-	-	28.3	-	-	27.3
O=[N+]([O-])c1c(NCCCO)cc(Sc2nc3ccccc3s2)c2nonc12	-	-	.	.	.	.	.
COc1ccc(C2CC(=O)N3CN(c4ccc(C)c(Cl)c4)CSC3=C2C#N)cc1 (centres undefined)	-	-	-	44.0	-	-	59.1
CC1CCN(CC(=O)N2CCc3ccccc32)CC1	-	-	-	-	-	-	.
CCCOc1ccc(N2C(=O)CC(SCC(N)C(=O)OCC)C2=O)cc1 (centres undefined)	-	-	-	27.1	-	-	23.4
CNC12CCc3cc(OC)c(OC)c(c31)-c1cc3c(cc1C2)OCO3 (centres undefined)	.	.	-	-	-	-	.
CC1CCN(C2CC(=O)N(c3ccc(Br)cc3Br)C2=O)CC1 (centres undefined)	-	-	-	64	-	-	-
Cc1cc(C)c2c(N)c(S(=O)c3ccc(C(C)(C)C)cc3)sc2n1 (centres undefined)	-	-	-	33	-	-	-
CCN1CC=C2C(C1)C(c1ccc(Cl)s1)C(C#N)=C(N)C2(C#N)C#N (centres undefined)	-	-	-	30	-	-	36
COC(=O)CC1=C(c2ccc([N+](=O)[O-])cc2)CCC1=O	-	.	-	60	-	-	-
CCN(CC)c1ccc(C=Nc2ccc(C)cc2C)c(O)c1	-	-	-	-	-	-	.
CC(C)OC(=O)C1=CNCC(C)(C)c2c1[nH]c1cc(F)ccc21	.	.	-	-	.	-	.
Nc1ccc2c3c(cccc13)-c1ccccc1-2	-	.	-	58	-	-	61
O=C(C1CCCN(C2CC(=O)N(c3ccc(F)cc3)C2=O)C1)N1CCCC1 (centres undefined)	-	.	-	-	-	-	.
COc1ccc(NCc2nnc(SCC(=O)Nc3cccc(C)c3)o2)cc1	-	-	-	36.7	-	-	28.7
CCCOc1ccc(Cc2nn3c(=O)/c(=C/c4ccco4)sc3nc2=O)cc1	-	-	-	33.3	-	-	-
Cn1c(N)c(C(=O)NCc2ccccc2)sc1=S	-	-	-	26	-	-	-
COc1cc(/C=C/C(=O)O)cc(S(=O)(=O)Nc2ccc(F)cc2)c1OC	-	-	-	-	-	-	.
Nc1c(C(=O)N2CCCC2)sc2nc(-c3ccccc3)ccc12	-	-	-	34	-	-	-
COc1ccc(O)c(/C=N/Nc2nc3ccccc3[nH]2)c1	-	-	-	-	-	-	.
COC(=O)N/N=C/c1cc(N=Nc2ccccc2Cl)ccc1O	-	-	-	-	-	-	.
Cc1ccc(-c2ccc(/C=C/C(=O)c3ccccc3)o2)cc1	-	-	-	31.9	-	-	39.4
